ERa coact pot – enhances coactivator binding to human estrogen receptor alpha; coactivator binding (% of control), % at 25.6 µM; 1.3% of 86,000 active; TR-FRET ERalpha-LBD/SRC-Cy5 coactivator binding, 2 h; 100 = basal binding, no effect; P03372; in the data active = activity above about 200%;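 note: binding measured in presence of low estradiol as agonist stimulus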
Target sequence (P03372 whole entry, looked up, the tested form may be a part): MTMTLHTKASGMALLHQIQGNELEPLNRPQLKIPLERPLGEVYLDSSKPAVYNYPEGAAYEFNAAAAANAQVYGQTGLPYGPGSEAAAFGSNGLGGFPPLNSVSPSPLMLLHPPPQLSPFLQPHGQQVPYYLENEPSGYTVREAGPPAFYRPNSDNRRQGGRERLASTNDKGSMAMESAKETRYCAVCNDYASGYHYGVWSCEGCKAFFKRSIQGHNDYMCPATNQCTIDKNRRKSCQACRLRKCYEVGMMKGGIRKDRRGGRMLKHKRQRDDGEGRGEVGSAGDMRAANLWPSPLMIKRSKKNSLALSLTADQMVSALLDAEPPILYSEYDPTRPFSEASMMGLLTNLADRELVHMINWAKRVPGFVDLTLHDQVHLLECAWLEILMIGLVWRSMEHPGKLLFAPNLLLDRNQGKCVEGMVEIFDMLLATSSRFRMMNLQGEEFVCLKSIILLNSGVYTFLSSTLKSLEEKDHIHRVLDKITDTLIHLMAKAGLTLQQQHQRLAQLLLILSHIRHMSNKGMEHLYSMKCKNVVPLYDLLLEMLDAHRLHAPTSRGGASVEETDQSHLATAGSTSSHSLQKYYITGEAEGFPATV
Rev-RRE block – HIV Rev-RRE protein-RNA interaction inhibition | P05866 | Rev peptide-RRE RNA binding, FRET | inhibition, % at 8 µM | 0.79% of 97,000 active | AID 704;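 active = inhibition above the screen-wide mean plus 3 SD, cut at about 35% in these data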
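System: Cy5-labelled duplex RRE RNA binding fluorescein-labelled HIV Rev peptide; Signal: fluorescein-to-Cy5 FRET, 480 nm excitation; Also added: labelled Rev peptide; Compound: one concentration, 8 µM nominal; Buffer or medium: HEPES pH 7.5 salt buffer with EDTA; Read-out: % inhibition of FRET ratio versus controls; Schedule: 5 min preincubation and 15 min binding, 25 °C.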
Smad3 FoxH1 inh – inhibitors of human Smad3 transcription factor binding; P84022; TR-FRET Smad3/Dy647-FoxH1 peptide binding, europium anti-His; inhibition, % at 25 µM; 0.29% of 88,000 active; AID 630;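 active = compounds that reduce the energy-transfer binding signal between the protein and its labelled peptide by more than half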
ERa SRC1 inh – blocks coactivator binding to human estrogen receptor alpha | 1.7% of 86,000 active | TR-FRET ER-alpha LBD / SRC-1 peptide, estradiol-bound | inhibition, % at 25.6 µM | P03372; in the data active = inhibition above about 50%
FAK blocker – FAK (human) kinase inhibition. Q05397. biochemical FAK kinase activity assay. inhibition, %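 (tested at 7 µM)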. 0.84% of 97,000 active; in the data active = inhibition above about 19%
ERb coact inh – blocks coactivator binding to human estrogen receptor beta; TR-FRET ER-beta LBD / SRC1-Cy5 peptide binding; receptor agonist-loaded with 1 µM estradiol; inhibition, % at 25.6 µM; 1.3% of 86,000 active; AID 633; Q92731;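 active = compounds whose percent inhibition of the receptor-coactivator binding signal exceeds about 50% in the single-dose screen, limit read from the data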
A number is an active result; [ ] = another dose, or the depositor's remark. This is a sample that favours compounds with a hit; in the whole collection about 4% have one here.

CCOC(=O)c1cc2c(N)c(C(=O)c3cc(C#N)c(SC)nc3C)sc2nc1C was read as ERa coact pot inactive, Rev-RRE block inactive, Smad3 FoxH1 inh inactive, ERa SRC1 inh 69[fluorescence artefact?], FAK blocker inactive and ERb coact inh inactive.
CCCCOC(=O)CSc1nnc(-c2cc(OC)c(OC)c(OC)c2)o1 was read as ERa coact pot inactive, Rev-RRE block inactive, Smad3 FoxH1 inh inactive, ERa SRC1 inh inactive, FAK blocker inactive and ERb coact inh inactive.
`Cc1ccc(-n2ncc3c(NCc4ccco4)ncnc32)c(C)c1` gave ERa coact pot inactive, Smad3 FoxH1 inh inactive, ERa SRC1 inh inactive and ERb coact inh inactive.
Cc1ccccc1-c1nc(CS(=O)(=O)CC(=O)Nc2cc(F)ccc2F)c(C)o1 was read as ERa coact pot 743[fluorescence artefact?], Smad3 FoxH1 inh inactive, ERa SRC1 inh inactive and ERb coact inh inactive.
COc1ccccc1CNC(=O)c1ccccc1OC was read as ERa coact pot inactive, Rev-RRE block inactive, Smad3 FoxH1 inh inactive, ERa SRC1 inh inactive, FAK blocker inactive and ERb coact inh inactive.
For CCOc1cc(-c2c(C#N)c(N)nc3c2CCCC3C)ccc1O (stereo not given) the results were ERa coact pot inactive, Rev-RRE block inactive, Smad3 FoxH1 inh inactive, ERa SRC1 inh inactive, FAK blocker inactive and ERb coact inh inactive.
Screening O=C(CCn1c(=O)sc2ccccc21)NCCN1CCOCC1 returned ERa coact pot inactive, Rev-RRE block inactive, Smad3 FoxH1 inh inactive, ERa SRC1 inh inactive, FAK blocker inactive and ERb coact inh inactive.
`CN(C)c1ncc(C2=C(Cl)C(=O)C(N3CCCC3)=C(Cl)C2=O)s1` gave ERa coact pot inactive, Rev-RRE block inactive, Smad3 FoxH1 inh inactive, ERa SRC1 inh 97[fluorescence artefact?], FAK blocker 39 and ERb coact inh 94[fluorescence artefact?].
Screening CCc1ncc(CO)n1Cc1cccc2ccccc12 returned Smad3 FoxH1 inh inactive.
CC(=O)Cc1ccccc1OCC(=O)O was read as ERa coact pot inactive, Rev-RRE block inactive, Smad3 FoxH1 inh inactive, ERa SRC1 inh inactive, FAK blocker inactive and ERb coact inh inactive.
Screening CC(=Nc1cccc(O)c1)c1sc2ccccc2c1O returned ERa coact pot inactive, Rev-RRE block 48, Smad3 FoxH1 inh inactive, ERa SRC1 inh inactive, FAK blocker inactive and ERb coact inh inactive.
CN(C(=O)COC(=O)c1ccc(Cl)cc1N)C1CCS(=O)(=O)C1 (stereo not given) was read as Rev-RRE block inactive and FAK blocker inactive.
For CCOC(=O)c1c(NC(=O)C(C)N2CCN(C(=O)c3ccco3)CC2)sc2c1CCCC2 (stereo not given) the results were Rev-RRE block inactive and FAK blocker inactive.
`CC(=O)c1c(COC(=O)c2ccncc2)nc2ccccc2[n+]1[O-]` gave ERa coact pot inactive, Rev-RRE block inactive, Smad3 FoxH1 inh inactive, ERa SRC1 inh inactive, FAK blocker inactive and ERb coact inh 62[fluorescence artefact?].
For Oc1c(C=NCc2ccc(F)cc2)[nH]c2ccc(Br)c(Cl)c12 the results were ERa coact pot inactive, Rev-RRE block 99[fluorescence artefact?], Smad3 FoxH1 inh inactive, ERa SRC1 inh inactive, FAK blocker inactive and ERb coact inh inactive.
Screening CCOc1ccc(OCC)c(NC(=O)CSc2nnnn2CC)c1 returned ERa coact pot inactive, Rev-RRE block inactive, Smad3 FoxH1 inh inactive, ERa SRC1 inh inactive, FAK blocker inactive and ERb coact inh inactive.
`COC(=O)c1cc(OC)c(OC)cc1NC(=O)c1ccc(Br)o1` gave ERa coact pot inactive, Rev-RRE block inactive, Smad3 FoxH1 inh inactive, ERa SRC1 inh 57, FAK blocker inactive and ERb coact inh inactive.
Screening Cc1ccc2c(=O)cc(C(F)F)oc2c1 returned ERa coact pot inactive, Rev-RRE block inactive, Smad3 FoxH1 inh inactive, ERa SRC1 inh 55[fluorescence artefact?], FAK blocker inactive and ERb coact inh inactive.
CC(C)c1ccc(-c2nn(-c3ccccc3)cc2C2C(C#N)=C(N)OC3=C2C(=O)CC(C)(C)C3)cc1 (stereo not given) was read as Rev-RRE block inactive and FAK blocker inactive.
`CCCCCCc1nc2c(=O)[nH]c3ccccc3c2o1` gave ERa coact pot 248.9[fluorescence artefact?], Smad3 FoxH1 inh inactive, ERa SRC1 inh inactive and ERb coact inh inactive.
COc1ccc(OCC(=O)N2CCN(C(=O)c3ccccc3)CC2)cc1 was read as ERa coact pot 492.2[fluorescence artefact?], Rev-RRE block inactive, Smad3 FoxH1 inh inactive, ERa SRC1 inh inactive, FAK blocker inactive and ERb coact inh inactive.
CCCSc1nc(SCC(=O)NCc2ccccc2)c2c3c(sc2n1)COC(C)(CC)C3 (stereo not given) was read as ERa coact pot 298[fluorescence artefact?], Rev-RRE block inactive, Smad3 FoxH1 inh inactive, ERa SRC1 inh inactive, FAK blocker inactive and ERb coact inh inactive.
